Measured values as given in ChEMBL document CHEMBL1125258, “Topographically designed analogues of [D-Pen,D-Pen5]enkephalin” (J Med Chem, 1991).

Columns and labels:
[1] = species: Cavia porcellus; assay: Percent maximal inhibition (Emax) was measured using guinea pig ileum assay (GPI).; type: functional
[2] = target: T1, Mu-type opioid receptor (Rattus norvegicus, UniProt P33535); assay: Binding affinity measured against [3H]CTOP (Opioid receptor mu 1) in rat brain using radioreceptor binding assays.; type: tissue-based
Summary of the method: (§1)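 Male Sprague-Dawley rat whole brain minus cerebellum, homogenised and washed three times (30 min at 25 °C in 50 mM Tris) to remove endogenous opioids. Homogenate at 0.5% final was incubated with 0.5 nM [3H]CTOP in 50 mM Tris-HCl pH 7.4 containing 5 mM MgCl2 and BSA 1 mg/mL for 120 min at 25 °C. Nonspecific binding was defined with 1 μM naltrexone. Bound ligand was collected by filtration and counted by scintillation; duplicates, 2–4 experiments.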

[3] = target: T2, Delta-type opioid receptor (Rattus norvegicus, UniProt P33533); assay: Inhibitory activity measured against [3H]DPDPE (Opioid receptor delta 1 ligand) in rat brain using radioreceptor binding assays.; type: tissue-based
Summary of the method: (§2)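 Male Sprague-Dawley rat brain membranes (minus cerebellum), washed three times to remove endogenous opioids. Specific binding was defined as that displaced by 1 μM naltrexone. Filtration and scintillation counting; duplicates, 2–4 experiments.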

[4] = target: T1, Mu-type opioid receptor; assay: Inhibitory activity measured against [3H]CTOP (Opioid receptor mu 1) in rat brain using radioreceptor binding assays.; type: tissue-based; summary of the method: as §1
[5] = target: Delta-type opioid receptor (Mus musculus, UniProt P32300); assay: Inhibitory activity measured against Opioid receptor delta 1 using mouse vas deference assay (MVD).
Summary of the method: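 Vas deferens from male ICR mice (25–30 g) in magnesium-free oxygenated Krebs bicarbonate at 37 °C under 0.5 g tension. Electrical stimulation at 0.1 Hz with 2.0-ms pulses at supramaximal voltage. Agonist contact was 3 min.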

[6] = target: T2, Delta-type opioid receptor; assay: Binding affinity measured against [3H]DPDPE (Opioid receptor delta 1 ligand) in rat brain using radioreceptor binding assays.; type: tissue-based; summary of the method: as §2
[7] = target: Mu-type opioid receptor (Cavia porcellus, UniProt P97266); assay: Inhibitory activity measured against Opioid receptor mu 1 using guinea pig ileum assay (GPI).; type: tissue-based
Summary of the method: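 Longitudinal muscle-myenteric plexus from the ileum of male Hartley guinea pigs (150–400 g) in oxygenated Krebs bicarbonate at 37 °C under 1 g tension. Electrical stimulation at 0.1 Hz with 0.4-ms pulses at supramaximal voltage. Agonist exposure was 3 min, followed by rinse and 8 min re-equilibration. Percent inhibition of contraction was fitted to a logistic equation for IC50; duplicates, 2–4 experiments.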

Delta-type opioid receptor (Mus musculus, UniProt P32300), sequence (P32300 whole entry): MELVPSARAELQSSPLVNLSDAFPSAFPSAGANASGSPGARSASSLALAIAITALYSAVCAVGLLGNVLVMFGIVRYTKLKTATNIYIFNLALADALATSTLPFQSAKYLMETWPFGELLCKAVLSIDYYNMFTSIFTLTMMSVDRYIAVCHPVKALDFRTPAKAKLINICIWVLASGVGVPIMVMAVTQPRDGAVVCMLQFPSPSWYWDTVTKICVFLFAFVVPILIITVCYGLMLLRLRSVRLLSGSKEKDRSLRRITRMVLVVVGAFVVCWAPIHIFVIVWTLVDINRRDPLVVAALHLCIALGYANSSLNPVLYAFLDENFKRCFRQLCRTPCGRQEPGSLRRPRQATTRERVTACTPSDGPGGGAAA
T2 sequence (P33533 whole entry): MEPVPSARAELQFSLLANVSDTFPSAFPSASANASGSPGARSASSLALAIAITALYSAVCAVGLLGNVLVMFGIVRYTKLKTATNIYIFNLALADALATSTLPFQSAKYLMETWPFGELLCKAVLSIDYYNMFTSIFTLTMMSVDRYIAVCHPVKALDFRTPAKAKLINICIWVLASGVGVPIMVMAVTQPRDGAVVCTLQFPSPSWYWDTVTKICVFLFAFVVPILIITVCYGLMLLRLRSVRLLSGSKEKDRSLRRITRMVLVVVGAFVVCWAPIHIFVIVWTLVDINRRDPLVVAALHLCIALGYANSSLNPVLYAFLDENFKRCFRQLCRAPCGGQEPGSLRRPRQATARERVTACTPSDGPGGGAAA
T1 sequence (P33535 whole entry): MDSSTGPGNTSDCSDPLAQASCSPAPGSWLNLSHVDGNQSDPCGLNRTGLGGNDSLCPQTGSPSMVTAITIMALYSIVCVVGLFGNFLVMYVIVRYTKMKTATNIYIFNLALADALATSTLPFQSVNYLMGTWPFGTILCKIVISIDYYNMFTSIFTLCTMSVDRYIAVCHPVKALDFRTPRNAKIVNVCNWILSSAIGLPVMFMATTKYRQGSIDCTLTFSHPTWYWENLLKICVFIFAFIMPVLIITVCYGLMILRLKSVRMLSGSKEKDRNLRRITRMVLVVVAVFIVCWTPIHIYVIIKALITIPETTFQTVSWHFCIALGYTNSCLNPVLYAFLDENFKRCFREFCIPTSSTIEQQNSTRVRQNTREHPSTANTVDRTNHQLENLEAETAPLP
Mu-type opioid receptor (Cavia porcellus, UniProt P97266), sequence (P97266 whole entry): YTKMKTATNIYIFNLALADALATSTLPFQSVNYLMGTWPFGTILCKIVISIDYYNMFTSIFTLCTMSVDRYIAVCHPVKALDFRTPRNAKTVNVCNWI

| SMILES | E max [1] | Ki [2] | IC50 [3] | IC50 [4] | IC50 [5] | Ki [6] | IC50 [7] |
| --- | --- | --- | --- | --- | --- | --- | --- |
| C[C@H](c1ccccc1)[C@@H]1NC(=O)CNC(=O)[C@H](NC(=O)[C@@H](N)Cc2ccc(O)cc2)C(C)(C)SSC(C)(C)[C@H](C(=O)O)NC1=O (stereo in doubt; 4) | 56% | – | – | – | – | – | – |
| C[C@@H](c1ccc([N+](=O)[O-])cc1)[C@H]1NC(=O)CNC(=O)[C@H](NC(=O)[C@@H](N)Cc2ccc(O)cc2)C(C)(C)SSC(C)(C)[C@H](C(=O)O)NC1=O [listing 1 of 2 here] | 66% | – | – | – | – | – | – |
| C[C@H](c1ccccc1)[C@H]1NC(=O)CNC(=O)[C@H](NC(=O)[C@@H](N)Cc2ccc(O)cc2)C(C)(C)SSC(C)(C)[C@H](C(=O)O)NC1=O | 100% | – | – | – | – | – | – |
| C[C@H](c1ccc([N+](=O)[O-])cc1)[C@@H]1NC(=O)CNC(=O)[C@H](NC(=O)[C@@H](N)Cc2ccc(O)cc2)C(C)(C)SSC(C)(C)[C@H](C(=O)O)NC1=O [listing 1 of 2 here] | – | 24 nM | 4.2 nM | 105 nM | 27 nM | 3.4 nM | 2700 nM |
| C[C@H](c1ccc([N+](=O)[O-])cc1)[C@H]1NC(=O)CNC(=O)[C@@H](NC(=O)[C@@H](N)Cc2ccc(O)cc2)C(C)(C)SSC(C)(C)[C@@H](C(=O)O)NC1=O (stereo in doubt; 6) | 73% | 530 nM | 6.89 nM | 2200 nM | 4.59 nM | 5.5 nM | 25700 nM |
| C[C@H](c1ccc([N+](=O)[O-])cc1)[C@H]1NC(=O)CNC(=O)[C@@H](NC(=O)[C@@H](N)Cc2ccc(O)cc2)C(C)(C)SSC(C)(C)[C@@H](C(=O)O)NC1=O (stereo in doubt; 7) | – | – | 226 nM | > 10000 nM | 630 nM | 180 nM | > 10000 nM |
| C[C@@H](c1ccc([N+](=O)[O-])cc1)[C@H]1NC(=O)CNC(=O)[C@H](NC(=O)[C@@H](N)Cc2ccc(O)cc2)C(C)(C)SSC(C)(C)[C@H](C(=O)O)NC1=O [listing 2 of 2 here] | – | 240 nM | 222 nM | 1020 nM | 1790 nM | 180 nM | 12300 nM |
| C[C@@H](c1ccccc1)[C@H]1NC(=O)CNC(=O)[C@H](NC(=O)[C@@H](N)Cc2ccc(O)cc2)C(C)(C)SSC(C)(C)[C@H](C(=O)O)NC1=O | 100% | – | – | – | – | – | – |
| C[C@H](c1ccc([N+](=O)[O-])cc1)[C@@H]1NC(=O)CNC(=O)[C@H](NC(=O)[C@@H](N)Cc2ccc(O)cc2)C(C)(C)SSC(C)(C)[C@H](C(=O)O)NC1=O [listing 2 of 2 here] | 74% | – | – | – | – | – | – |
